Assay results as given in ChEMBL document CHEMBL5653631, “A Potent and Selective ULK1 Inhibitor Suppresses Autophagy and Sensitizes Cancer Cells to Nutrient Stress” (iScience, 2018).
One block for each molecule: values may come before it.

How the values were obtained:
[1] = target: Vascular endothelial growth factor receptor 2 (Homo sapiens) (UniProt P35968); assay: Inhibition of human recombinant KDR at 500 nM in presence of ATP by radiometric assay relative to control
[2] = target: Serine/threonine-protein kinase 32A (Homo sapiens) (UniProt Q8WU08); assay: Inhibition of human recombinant YANK1 at 500 nM in presence of ATP by radiometric assay relative to control
[3] = target: Mitogen-activated protein kinase 14 (Homo sapiens) (UniProt Q16539); assay: Inhibition of human recombinant p38alpha at 500 nM related to control ULK1
[4] = target: T1, Beta-adrenergic receptor kinase 1 (Homo sapiens) (UniProt P25098); assay: Inhibition of human recombinant BARK1 at 15 nM in presence of ATP by radiometric assay relative to control
T1 sequence (whole entry): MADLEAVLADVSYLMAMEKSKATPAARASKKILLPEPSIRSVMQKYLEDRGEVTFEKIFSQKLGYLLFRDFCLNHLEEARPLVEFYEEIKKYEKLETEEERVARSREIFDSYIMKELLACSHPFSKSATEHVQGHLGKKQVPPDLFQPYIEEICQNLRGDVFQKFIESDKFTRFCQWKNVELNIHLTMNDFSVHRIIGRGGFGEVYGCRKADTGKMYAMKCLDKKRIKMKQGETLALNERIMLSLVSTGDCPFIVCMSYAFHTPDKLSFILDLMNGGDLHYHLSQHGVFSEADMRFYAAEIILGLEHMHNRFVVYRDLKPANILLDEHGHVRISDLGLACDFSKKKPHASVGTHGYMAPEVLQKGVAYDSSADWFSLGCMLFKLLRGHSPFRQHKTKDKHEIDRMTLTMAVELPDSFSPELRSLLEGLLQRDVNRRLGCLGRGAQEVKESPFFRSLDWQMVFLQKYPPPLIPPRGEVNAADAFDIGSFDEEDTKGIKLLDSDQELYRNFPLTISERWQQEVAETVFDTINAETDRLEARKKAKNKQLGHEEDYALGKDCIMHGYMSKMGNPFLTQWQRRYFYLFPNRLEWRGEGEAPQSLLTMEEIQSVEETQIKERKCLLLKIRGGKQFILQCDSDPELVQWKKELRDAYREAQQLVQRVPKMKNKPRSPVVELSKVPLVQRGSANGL
How it was run: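 Part of a radiometric in vitro activity panel of 327 recombinant human kinases. Each kinase was tested in duplicate at one inhibitor concentration. Activity remaining was expressed as a percentage of the vehicle control, and percent inhibition was taken as 100 minus that value.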

[5] = target: Mitogen-activated protein kinase 1 (Homo sapiens) (UniProt P28482); assay: Inhibition of human recombinant Erk2 at 15 nM in presence of ATP by radiometric assay relative to control
[6] = target: Serine/threonine-protein kinase 35 (Homo sapiens) (UniProt Q8TDR2); assay: Inhibition of human recombinant CLIK1 at 15 nM related to control ULK1
[7] = target: cAMP-dependent protein kinase catalytic subunit alpha (Homo sapiens) (UniProt P17612); assay: Inhibition of human recombinant PKACalpha at 15 nM related to control ULK1
[8] = target: T2, Tribbles homolog 2 (Homo sapiens) (UniProt Q92519); assay: Inhibition of human recombinant Trb2 at 15 nM related to control ULK1
T2 sequence (whole entry): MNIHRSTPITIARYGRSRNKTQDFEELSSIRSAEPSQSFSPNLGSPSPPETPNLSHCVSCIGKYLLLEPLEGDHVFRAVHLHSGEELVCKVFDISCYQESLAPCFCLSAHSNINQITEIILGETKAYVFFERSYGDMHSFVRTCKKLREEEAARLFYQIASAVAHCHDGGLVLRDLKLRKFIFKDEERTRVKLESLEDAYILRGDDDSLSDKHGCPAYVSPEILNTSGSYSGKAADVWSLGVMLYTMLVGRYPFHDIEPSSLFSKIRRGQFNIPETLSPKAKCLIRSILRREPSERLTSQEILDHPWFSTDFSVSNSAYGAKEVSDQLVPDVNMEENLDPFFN

[9] = target: Tyrosine-protein kinase Yes (Homo sapiens) (UniProt P07947); assay: Inhibition of human recombinant YES at 15 nM related to control ULK1
[10] = target: Serine-protein kinase ATM (Homo sapiens) (UniProt Q13315); assay: Inhibition of human recombinant ATM at 40 nM in presence of ATP by radiometric assay relative to control
How it was run: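 Panel of 327 recombinant human kinases, each assayed in vitro by radiometric activity assay in duplicate at a single inhibitor concentration per compound, chosen with reference to its ULK1 inhibition. Activity remaining was expressed as percent of vehicle control, and percent inhibition was calculated as 100 minus percent activity remaining.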

[11] = target: Dual specificity protein kinase CLK1 (Homo sapiens) (UniProt P49759); assay: Inhibition of human recombinant CLK1 at 40 nM in presence of ATP by radiometric assay relative to control
[12] = target: Phosphorylase b kinase gamma catalytic chain, skeletal muscle/heart isoform (Homo sapiens) (UniProt Q16816); assay: Inhibition of human recombinant PHKg1 at 40 nM in presence of ATP by radiometric assay relative to control
[13] = target: Calcium/calmodulin-dependent protein kinase type II subunit beta (Homo sapiens) (UniProt Q13554); assay: Inhibition of human recombinant CaMK2b at 40 nM related to control ULK1
[14] = target: Cyclin-dependent kinase 4 (Homo sapiens) (UniProt P11802); assay: Inhibition of human recombinant CDK4 at 40 nM related to control ULK1
[15] = target: Receptor-interacting serine/threonine-protein kinase 2 (Homo sapiens) (UniProt O43353); assay: Inhibition of human recombinant RIPK2 at 40 nM related to control ULK1
[16] = target: Myosin light chain kinase, smooth muscle (Homo sapiens) (UniProt Q15746); assay: Inhibition of human recombinant smMLCK at 40 nM related to control ULK1

Chain of Serine-protein kinase ATM (Homo sapiens) (Q13315 whole entry): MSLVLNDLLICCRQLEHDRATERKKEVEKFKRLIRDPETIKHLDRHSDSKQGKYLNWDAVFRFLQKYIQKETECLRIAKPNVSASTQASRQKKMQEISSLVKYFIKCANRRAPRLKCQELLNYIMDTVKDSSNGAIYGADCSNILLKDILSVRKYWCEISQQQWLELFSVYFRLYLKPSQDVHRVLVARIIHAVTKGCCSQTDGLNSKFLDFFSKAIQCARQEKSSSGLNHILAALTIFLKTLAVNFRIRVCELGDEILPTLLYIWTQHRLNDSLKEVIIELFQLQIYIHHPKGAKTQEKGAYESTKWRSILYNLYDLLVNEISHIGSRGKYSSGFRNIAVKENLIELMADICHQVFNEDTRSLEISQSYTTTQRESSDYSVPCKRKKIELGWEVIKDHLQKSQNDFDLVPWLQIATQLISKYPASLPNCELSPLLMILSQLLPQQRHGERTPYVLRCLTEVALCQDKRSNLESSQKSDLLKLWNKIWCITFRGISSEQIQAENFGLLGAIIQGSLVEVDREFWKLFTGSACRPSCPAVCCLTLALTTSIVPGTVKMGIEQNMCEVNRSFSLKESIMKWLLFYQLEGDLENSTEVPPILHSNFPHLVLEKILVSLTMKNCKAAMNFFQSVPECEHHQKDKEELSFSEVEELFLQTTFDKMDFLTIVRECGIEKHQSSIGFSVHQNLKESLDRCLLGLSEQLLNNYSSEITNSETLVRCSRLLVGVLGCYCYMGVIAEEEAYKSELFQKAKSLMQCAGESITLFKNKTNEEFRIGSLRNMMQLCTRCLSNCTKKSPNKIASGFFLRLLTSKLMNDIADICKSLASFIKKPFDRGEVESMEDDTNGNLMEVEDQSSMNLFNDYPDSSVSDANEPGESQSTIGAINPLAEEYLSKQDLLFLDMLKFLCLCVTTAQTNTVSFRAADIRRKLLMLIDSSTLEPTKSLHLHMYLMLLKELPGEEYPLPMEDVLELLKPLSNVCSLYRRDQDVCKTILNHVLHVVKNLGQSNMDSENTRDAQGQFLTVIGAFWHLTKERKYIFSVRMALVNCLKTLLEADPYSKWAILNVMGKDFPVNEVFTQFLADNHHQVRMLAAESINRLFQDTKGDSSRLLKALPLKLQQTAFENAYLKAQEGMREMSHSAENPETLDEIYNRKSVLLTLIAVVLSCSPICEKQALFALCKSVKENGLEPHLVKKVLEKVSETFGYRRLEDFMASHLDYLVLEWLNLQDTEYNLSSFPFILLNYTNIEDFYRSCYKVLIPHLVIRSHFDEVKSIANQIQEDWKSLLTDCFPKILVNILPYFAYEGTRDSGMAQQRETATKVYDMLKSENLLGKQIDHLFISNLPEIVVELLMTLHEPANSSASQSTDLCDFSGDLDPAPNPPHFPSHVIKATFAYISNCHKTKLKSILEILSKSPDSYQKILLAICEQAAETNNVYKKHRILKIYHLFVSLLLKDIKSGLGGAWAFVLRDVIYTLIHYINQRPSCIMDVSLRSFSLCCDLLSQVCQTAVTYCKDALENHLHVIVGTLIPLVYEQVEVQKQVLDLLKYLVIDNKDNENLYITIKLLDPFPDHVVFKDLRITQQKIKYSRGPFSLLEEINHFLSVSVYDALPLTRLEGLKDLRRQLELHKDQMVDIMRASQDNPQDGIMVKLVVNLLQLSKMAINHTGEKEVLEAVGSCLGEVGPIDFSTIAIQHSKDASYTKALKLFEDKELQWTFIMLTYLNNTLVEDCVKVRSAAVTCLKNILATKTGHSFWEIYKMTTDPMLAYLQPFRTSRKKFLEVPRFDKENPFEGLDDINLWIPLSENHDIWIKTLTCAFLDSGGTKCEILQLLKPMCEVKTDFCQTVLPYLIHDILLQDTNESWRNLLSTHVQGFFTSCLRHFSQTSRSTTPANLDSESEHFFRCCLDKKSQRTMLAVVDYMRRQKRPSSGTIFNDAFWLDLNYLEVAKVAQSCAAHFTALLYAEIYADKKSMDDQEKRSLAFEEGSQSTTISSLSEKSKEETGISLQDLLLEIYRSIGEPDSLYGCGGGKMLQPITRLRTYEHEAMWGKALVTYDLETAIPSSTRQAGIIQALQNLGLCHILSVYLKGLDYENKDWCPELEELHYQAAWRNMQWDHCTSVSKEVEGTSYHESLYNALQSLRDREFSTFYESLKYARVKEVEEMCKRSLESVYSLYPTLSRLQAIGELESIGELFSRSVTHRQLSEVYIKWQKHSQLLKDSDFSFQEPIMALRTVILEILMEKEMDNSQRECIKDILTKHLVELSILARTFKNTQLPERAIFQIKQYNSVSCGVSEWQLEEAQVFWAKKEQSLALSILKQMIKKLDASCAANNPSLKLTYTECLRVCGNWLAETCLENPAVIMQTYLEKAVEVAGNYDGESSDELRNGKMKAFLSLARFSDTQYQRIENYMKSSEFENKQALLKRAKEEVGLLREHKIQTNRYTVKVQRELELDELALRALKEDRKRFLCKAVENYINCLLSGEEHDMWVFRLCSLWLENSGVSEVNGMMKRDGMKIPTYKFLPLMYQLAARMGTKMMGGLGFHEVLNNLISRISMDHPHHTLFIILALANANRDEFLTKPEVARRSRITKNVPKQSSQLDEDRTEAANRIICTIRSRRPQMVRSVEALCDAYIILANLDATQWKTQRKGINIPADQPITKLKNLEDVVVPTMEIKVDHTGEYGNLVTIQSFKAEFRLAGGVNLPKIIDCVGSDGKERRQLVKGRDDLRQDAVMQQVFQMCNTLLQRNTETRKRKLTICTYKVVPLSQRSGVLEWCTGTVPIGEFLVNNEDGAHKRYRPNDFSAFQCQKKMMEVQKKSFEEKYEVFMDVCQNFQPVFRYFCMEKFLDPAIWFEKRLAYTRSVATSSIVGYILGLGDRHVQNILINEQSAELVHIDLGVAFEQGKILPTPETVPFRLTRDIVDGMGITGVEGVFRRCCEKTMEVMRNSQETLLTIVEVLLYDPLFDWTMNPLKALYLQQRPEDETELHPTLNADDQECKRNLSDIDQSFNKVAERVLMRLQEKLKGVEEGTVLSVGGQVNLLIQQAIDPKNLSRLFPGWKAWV
Chain of Phosphorylase b kinase gamma catalytic chain, skeletal muscle/heart isoform (Homo sapiens) (Q16816 whole entry, looked up, canonical isoform): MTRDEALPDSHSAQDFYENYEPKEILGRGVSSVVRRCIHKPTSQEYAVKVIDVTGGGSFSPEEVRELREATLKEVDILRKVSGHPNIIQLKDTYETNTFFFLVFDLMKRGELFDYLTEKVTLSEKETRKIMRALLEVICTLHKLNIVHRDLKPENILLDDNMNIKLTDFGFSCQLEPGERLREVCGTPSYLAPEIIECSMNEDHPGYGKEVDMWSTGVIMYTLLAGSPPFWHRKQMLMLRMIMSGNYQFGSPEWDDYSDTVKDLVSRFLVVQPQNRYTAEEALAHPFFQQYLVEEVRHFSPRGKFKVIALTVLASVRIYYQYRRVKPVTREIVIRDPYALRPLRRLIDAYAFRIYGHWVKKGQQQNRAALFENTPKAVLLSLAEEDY
Chain of Receptor-interacting serine/threonine-protein kinase 2 (Homo sapiens) (O43353 whole entry): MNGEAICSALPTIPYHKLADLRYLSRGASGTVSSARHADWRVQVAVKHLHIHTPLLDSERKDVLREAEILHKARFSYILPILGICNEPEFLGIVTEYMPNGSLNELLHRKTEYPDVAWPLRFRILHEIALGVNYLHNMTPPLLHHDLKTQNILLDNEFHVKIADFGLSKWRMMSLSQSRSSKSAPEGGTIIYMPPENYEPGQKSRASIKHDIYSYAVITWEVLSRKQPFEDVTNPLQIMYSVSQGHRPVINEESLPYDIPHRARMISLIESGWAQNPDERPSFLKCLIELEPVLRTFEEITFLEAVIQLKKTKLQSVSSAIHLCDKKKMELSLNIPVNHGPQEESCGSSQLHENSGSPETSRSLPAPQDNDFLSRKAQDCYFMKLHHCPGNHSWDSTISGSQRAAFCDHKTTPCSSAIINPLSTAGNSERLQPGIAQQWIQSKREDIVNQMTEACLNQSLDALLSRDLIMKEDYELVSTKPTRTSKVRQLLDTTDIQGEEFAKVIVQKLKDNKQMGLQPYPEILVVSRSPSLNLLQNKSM
Chain of Mitogen-activated protein kinase 1 (Homo sapiens) (P28482 whole entry): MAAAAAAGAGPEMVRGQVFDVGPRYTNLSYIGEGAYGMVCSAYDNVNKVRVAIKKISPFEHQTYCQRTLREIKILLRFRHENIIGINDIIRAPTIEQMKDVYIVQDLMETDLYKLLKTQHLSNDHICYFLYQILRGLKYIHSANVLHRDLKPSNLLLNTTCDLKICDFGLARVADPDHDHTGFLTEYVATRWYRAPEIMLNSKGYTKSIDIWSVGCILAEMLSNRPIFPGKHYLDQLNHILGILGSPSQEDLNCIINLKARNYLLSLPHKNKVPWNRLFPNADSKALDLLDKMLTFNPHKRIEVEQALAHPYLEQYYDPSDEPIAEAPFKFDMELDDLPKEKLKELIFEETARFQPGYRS
Chain of Mitogen-activated protein kinase 14 (Homo sapiens) (Q16539 whole entry): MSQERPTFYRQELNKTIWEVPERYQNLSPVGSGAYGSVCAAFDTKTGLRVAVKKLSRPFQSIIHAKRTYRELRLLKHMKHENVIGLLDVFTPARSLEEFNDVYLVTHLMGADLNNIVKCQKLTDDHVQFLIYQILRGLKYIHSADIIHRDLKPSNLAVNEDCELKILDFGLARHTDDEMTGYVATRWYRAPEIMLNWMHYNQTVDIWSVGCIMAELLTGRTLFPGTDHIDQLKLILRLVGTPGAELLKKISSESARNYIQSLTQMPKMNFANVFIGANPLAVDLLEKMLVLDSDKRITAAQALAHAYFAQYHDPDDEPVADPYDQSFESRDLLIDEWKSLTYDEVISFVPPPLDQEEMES
Chain of Serine/threonine-protein kinase 32A (Homo sapiens) (Q8WU08 whole entry): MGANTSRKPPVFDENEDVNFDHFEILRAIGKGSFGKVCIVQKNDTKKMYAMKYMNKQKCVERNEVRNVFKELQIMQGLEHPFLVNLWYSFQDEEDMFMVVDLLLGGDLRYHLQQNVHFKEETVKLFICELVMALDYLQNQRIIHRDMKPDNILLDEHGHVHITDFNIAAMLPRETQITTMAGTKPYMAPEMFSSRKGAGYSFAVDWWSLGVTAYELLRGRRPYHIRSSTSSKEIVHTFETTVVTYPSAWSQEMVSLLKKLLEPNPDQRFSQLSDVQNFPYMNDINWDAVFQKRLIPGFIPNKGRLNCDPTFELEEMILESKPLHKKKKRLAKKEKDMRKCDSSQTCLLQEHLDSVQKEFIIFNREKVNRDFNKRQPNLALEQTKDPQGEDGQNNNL

inhibition [1]: 0%
inhibition [2]: 0%
fold change (FC) [3]: 0.07
SMILES: CNC(=O)c1ccccc1Oc1nc(Nc2cc(OC)c(OC)c(OC)c2)ncc1Br

inhibition [4]: 0%
inhibition [5]: 0%
fold change (FC) [6]: 0.1
fold change (FC) [7]: 0
fold change (FC) [8]: 0.41
fold change (FC) [9]: 0.86
SMILES: CC(C)[C@H](NC(=O)c1cc(-c2cnn3cc(-c4ccc(OCCN5CCCCC5)cc4)cnc23)cs1)C(F)(F)F

inhibition [10]: 5%
inhibition [11]: 34%
inhibition [12]: 12%
fold change (FC) [13]: 0
fold change (FC) [14]: 0
fold change (FC) [15]: 0.41
fold change (FC) [16]: 0.07
SMILES: O=C(N[C@@H](C1CC1)C(F)(F)F)c1cc(-c2cnn3cc(-c4ccc(F)cc4)cnc23)cs1
